Usually inhibition stands for the drop in the measured response relative to a control, in per cent. High values mean a response far below the control, low ones a response near the control.

Activity calls are given as the source filed them. The rule behind the calls is not given here.

The test system of data set [1] is Mus musculus. The data set is described as follows: Agonist activity at TrkB receptor in C57BL/J6 mouse brain assessed as TrkB phosphorylation at tyrosine 816 in hippocampus at 2.5 mg/kg, po administered qd for 21 days by immunoblotting analysis. A general note: In western blotting, separated proteins are transferred to a membrane and probed.
For data set [2], the system named is Mus musculus. The data set is described as follows: Toxicity in C57BL/J6 mouse assessed as increase in locomotion at 2.5 mg/kg, po administered qd for 21 days by locomotor activity assay. The class given is organism-based. Details: dose 2.5 mg/kg, route oral. Conditions: in vivo, 504 h. The procedure, abridged:
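Male C57BL/6J mice were given compound or saline vehicle by oral gavage once daily for 21 days, with forced swim and tail suspension tests also run. Ambulations (consecutive photobeam breaks) were recorded in automated locomotor chambers for 2 h, binned at 30 min intervals.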

The target of data set [3] is T1, CYP2D6 (Homo sapiens, UniProt P10635). The experiment in a line: Inhibition of CYP2D6 at 30 uM. It counts as ADME.
T1 sequence (P10635 whole entry): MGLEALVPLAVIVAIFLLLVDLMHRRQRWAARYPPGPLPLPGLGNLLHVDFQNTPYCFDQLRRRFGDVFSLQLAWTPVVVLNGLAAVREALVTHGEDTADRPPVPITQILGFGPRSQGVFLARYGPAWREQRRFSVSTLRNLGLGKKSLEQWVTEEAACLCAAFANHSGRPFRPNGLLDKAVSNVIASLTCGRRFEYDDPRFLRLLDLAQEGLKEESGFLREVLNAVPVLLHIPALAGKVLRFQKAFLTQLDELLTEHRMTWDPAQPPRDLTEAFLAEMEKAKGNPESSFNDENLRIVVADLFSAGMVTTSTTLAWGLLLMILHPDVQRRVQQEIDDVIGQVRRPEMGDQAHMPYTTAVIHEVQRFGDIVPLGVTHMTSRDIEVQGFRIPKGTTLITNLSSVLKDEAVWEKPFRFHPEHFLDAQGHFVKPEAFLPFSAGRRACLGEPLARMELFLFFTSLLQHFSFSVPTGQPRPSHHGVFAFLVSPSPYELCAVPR
The target in data set [4] is T2, CYP1A2 (Homo sapiens, UniProt P05177).
T2 sequence (P05177 whole entry): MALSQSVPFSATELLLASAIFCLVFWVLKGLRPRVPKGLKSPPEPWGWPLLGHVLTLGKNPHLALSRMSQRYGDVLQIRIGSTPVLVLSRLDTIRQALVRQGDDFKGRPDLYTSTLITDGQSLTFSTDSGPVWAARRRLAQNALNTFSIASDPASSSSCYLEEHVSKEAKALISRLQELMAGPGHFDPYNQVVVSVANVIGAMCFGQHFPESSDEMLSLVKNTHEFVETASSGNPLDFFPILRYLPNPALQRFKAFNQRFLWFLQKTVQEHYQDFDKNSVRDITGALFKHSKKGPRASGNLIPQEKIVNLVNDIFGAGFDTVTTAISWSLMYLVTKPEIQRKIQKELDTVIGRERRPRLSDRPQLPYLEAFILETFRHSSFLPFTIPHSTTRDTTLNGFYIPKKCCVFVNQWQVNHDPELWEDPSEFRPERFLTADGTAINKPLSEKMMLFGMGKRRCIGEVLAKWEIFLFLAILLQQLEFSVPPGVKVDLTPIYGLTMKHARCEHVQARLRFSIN
The experiment in a line: Inhibition of CYP1A2 at 30 uM. It counts as ADME. In a few lines:
(§1)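 CYP inhibition was tested at 3 and 30 μM and reported as percent inhibition. The assay was run by a contract lab.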

For data set [5], the target named is BDNF/NT-3 growth factors receptor (Rattus norvegicus) (UniProt Q63604). The experiment in a line: Agonist activity at TrkB receptor in rat primary neurons assessed as Akt phosphorylation at 500 nM after 15 mins by immunoblotting analysis. It counts as functional. In a few lines:
(§2)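 Primary cortical cultures from E17 rat embryos were exposed to 500 nM for 15 min. Lysates were immunoblotted for p-TrkB and p-Akt (20 μg per lane). Two replicate experiments.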

The nature of data set [6]: Metabolic stability in human liver microsomes assessed as remaining parent compound at 1 uM after 1 hr in the absence of […]. The class given is ADME, Microsome. Particulars: read-out: Stability. In a few lines: (§3)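 Human liver microsomes were incubated with test compound at 1 μM for 1 h. Percent parent remaining was measured with cofactor and in a cofactor-free control. The work was done by a contract lab.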
For orientation: Liver microsomes are vesicles of endoplasmic reticulum, rich in cytochrome P450 enzymes.

In data set [7] the target is T1, CYP2D6. The data set is described as follows: Inhibition of CYP2D6 at 3 uM. The class given is ADME.
Data set [8] relates to Mus musculus. The data set is described as follows: Agonist activity at TrkB receptor in C57BL/J6 mouse brain assessed as TrkB phosphorylation at tyrosine 816 in hippocampus at 2.5 mg/kg, po after 2 hrs by immunoblotting analysis. The class given is functional, organism-based. The arrangement: dose 2.5 mg/kg.
For data set [9], the target named is T3, CYP3A4 (Homo sapiens, UniProt P08684). The experiment in a line: Inhibition of CYP3A4 at 3 uM using modazolam substrate. Particulars: probe midazolam (printed: modazolam). It counts as ADME.
T3 sequence (P08684 whole entry): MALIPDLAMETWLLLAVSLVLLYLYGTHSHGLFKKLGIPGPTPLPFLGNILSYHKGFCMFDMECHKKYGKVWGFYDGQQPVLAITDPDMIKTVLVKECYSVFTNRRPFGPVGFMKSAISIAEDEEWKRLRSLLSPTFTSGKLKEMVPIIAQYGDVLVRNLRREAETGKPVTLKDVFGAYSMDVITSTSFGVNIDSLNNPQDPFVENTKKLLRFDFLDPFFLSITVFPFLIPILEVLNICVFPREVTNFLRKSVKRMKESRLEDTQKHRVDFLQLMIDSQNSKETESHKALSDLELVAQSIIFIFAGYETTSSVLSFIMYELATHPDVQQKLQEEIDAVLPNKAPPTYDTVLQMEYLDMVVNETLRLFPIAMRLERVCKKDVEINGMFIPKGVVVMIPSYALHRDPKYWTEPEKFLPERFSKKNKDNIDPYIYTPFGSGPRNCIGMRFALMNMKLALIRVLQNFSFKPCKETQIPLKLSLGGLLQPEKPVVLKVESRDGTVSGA
Data set [10] addresses T4, CYP2C19 (Homo sapiens, UniProt P33261). The data set is described as follows: Inhibition of CYP2C19 at 3 uM. The class given is ADME. In a few lines: as §1
For data set [11], the system named is Mus musculus. The data set is described as follows: Agonist activity at TrkB receptor in C57BL/J6 mouse brain assessed as Akt phosphorylation at serine 473 in hippocampus at 2.5 mg/kg, po after 2 hrs by immunoblotting analysis. The arrangement: dose 2.5 mg/kg. The class given is functional, organism-based.
In data set [12] the target is T5, CYP2C9 (Homo sapiens, UniProt P11712). The experiment in a line: Inhibition of CYP2C9 at 3 uM. It counts as ADME. In a few lines:
as §1

The target in data set [13] is BDNF/NT-3 growth factors receptor (Rattus norvegicus) (UniProt Q63604). The experiment in a line: Agonist activity at TrkB receptor in rat primary neurons assessed as TrkB phosphorylation at tyrosine 816 at 500 nM after 15 mins by immunoblotting analysis. The class given is functional. The procedure, abridged: as §2
Chain of BDNF/NT-3 growth factors receptor (Rattus norvegicus) (Q63604 whole entry): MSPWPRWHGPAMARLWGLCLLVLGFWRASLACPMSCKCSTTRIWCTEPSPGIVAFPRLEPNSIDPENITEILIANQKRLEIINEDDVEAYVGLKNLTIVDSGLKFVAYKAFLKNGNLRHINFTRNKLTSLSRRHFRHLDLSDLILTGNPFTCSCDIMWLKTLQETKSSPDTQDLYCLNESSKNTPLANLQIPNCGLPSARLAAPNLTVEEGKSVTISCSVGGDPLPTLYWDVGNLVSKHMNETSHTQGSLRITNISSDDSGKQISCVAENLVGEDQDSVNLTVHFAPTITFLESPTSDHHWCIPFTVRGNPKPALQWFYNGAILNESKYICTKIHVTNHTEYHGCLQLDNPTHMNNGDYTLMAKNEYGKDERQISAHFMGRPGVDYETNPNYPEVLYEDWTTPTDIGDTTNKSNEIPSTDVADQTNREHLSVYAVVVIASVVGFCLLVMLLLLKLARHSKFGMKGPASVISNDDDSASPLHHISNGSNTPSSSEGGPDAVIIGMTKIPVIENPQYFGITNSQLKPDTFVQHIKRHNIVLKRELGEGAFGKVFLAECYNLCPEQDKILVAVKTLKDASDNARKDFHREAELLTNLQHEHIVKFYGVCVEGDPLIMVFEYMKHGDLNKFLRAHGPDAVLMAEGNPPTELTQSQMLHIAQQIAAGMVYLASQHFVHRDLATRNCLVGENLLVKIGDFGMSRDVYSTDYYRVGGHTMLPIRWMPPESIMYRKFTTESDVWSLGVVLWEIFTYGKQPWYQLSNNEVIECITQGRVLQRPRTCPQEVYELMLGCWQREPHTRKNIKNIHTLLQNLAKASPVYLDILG
Data set [14] has as its system HepG2. The experiment in a line: Genotoxicity in human HepG2 cells assessed as micronuclei formation at 50 uM after 24 hrs by DAPI staining. It counts as toxicity, cell-based. Conditions: hepg2, 24 h. In a few lines: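 HepG2 cells were exposed to 50 μM for 24 h, with benzo(a)pyrene as positive control. Cells were swollen in hypotonic KCl/NaCl for 10 min at 37°C, fixed in methanol/acetic acid 3:1 and stained with DAPI at 2 μg/ml. Three independent experiments, one-way ANOVA.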

For data set [15], the system named is Mus musculus. The experiment in a line: Agonist activity at TrkB receptor in C57BL/J6 mouse brain assessed as TrkB phosphorylation at tyrosine 816 in hippocampus at 1 mg/kg, po after 2 hrs by immunoblotting analysis. The class given is functional, organism-based. The arrangement: dose 1 mg/kg. In a few lines: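 Hippocampus from male C57BL/6J mice was taken 2 h after a single 1 mg/kg oral dose. Brain was homogenised and ultracentrifuged, and 40 μg supernatant was immunoblotted for p-TrkB, p-Akt and p-MAPK.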

Data set [16] deals with T5, CYP2C9. The experiment in a line: Inhibition of CYP2C9 at 30 uM. The class given is ADME. The procedure, abridged:
as §1

Data set [17] concerns Mus musculus. The data set is described as follows: Agonist activity at TrkB receptor in C57BL/J6 mouse brain assessed as TrkB phosphorylation at tyrosine 816 in hippocampus at 2.5 mg/kg, po […] by Western blotting analysis. The class given is functional, organism-based. Details: dose 2.5 mg/kg. In a few lines:
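Male C57BL/6J mice were gavaged with 2.5 mg/kg/day for 21 days, with saline vehicle controls. Hippocampus was collected after the behavioural tests, and BrdU at 100 mg/kg i.p. was given 2 h before sacrifice. Lysates were immunoblotted for p-TrkB, total TrkB and p-Akt, and the p-TrkB/TrkB ratio was determined. Two replicate experiments, Student's t-test.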

In data set [18] the target is T4, CYP2C19. The experiment in a line: Inhibition of CYP2C19 at 30 uM. It counts as ADME. The procedure, abridged:
as §1

Data set [19] concerns Mus musculus. The data set is described as follows: Agonist activity at TrkB receptor in C57BL/J6 mouse brain assessed as TrkB phosphorylation at tyrosine 816 in dentate gyrus at 2.5 mg/kg, po administered qd for 21 days by immunohistochemical staining. The class given is functional, organism-based. Details: dose 2.5 mg/kg. The procedure, abridged:
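Mice were gavaged with 2.5 mg/kg/day for 21 days and perfused with 4% paraformaldehyde. Paraffin sections of 6 μm had antigen retrieval by boiling in 10 mM citrate, pH 6.0. Sections were stained with anti-p-TrkB 816 at 1:300 and anti-TrkB at 1:50, with fluorescent secondaries and DAPI, and dentate gyrus was examined.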

For data set [20], the target named is T3, CYP3A4. The experiment in a line: Inhibition of CYP3A4 at 30 uM using testosterone substrate. It counts as ADME. Particulars: probe testosterone.
Data set [21] in a line: Metabolic stability in human liver microsomes assessed as remaining parent compound at 1 uM after 1 hr in the presence of […]. It counts as ADME, Microsome. Conditions: read-out: Stability. The procedure, abridged: as §3
For data set [22], the system named is Plasma. The data set is described as follows: Fraction unbound in human plasma at 5 uM. It counts as ADME, cell-free. The procedure, abridged: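 Human plasma protein binding was tested at 5 μM, reporting fraction unbound, fraction bound and recovery. The assay was run by a contract lab.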
For data set [23], the system named is Liver microsomes. The data set is described as follows: Metabolic stability in human liver microsomes assessed as formation of reactive metabolites at 1 uM after 1 hr. The class given is ADME, Microsome.

T5 sequence (P11712 whole entry): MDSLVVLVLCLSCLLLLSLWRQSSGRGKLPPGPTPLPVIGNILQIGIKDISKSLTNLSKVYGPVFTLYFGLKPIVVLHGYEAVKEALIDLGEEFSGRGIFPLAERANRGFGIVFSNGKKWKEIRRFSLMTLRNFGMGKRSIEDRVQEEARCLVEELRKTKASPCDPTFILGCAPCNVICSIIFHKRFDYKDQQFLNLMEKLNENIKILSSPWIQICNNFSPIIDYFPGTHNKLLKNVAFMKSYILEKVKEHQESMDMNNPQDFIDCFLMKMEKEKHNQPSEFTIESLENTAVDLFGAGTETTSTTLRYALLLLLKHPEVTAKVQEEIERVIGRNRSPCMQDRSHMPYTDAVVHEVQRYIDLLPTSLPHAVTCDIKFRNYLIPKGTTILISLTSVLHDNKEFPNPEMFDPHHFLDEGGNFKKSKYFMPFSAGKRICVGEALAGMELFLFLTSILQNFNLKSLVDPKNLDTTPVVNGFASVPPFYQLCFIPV
T4 sequence (P33261 whole entry): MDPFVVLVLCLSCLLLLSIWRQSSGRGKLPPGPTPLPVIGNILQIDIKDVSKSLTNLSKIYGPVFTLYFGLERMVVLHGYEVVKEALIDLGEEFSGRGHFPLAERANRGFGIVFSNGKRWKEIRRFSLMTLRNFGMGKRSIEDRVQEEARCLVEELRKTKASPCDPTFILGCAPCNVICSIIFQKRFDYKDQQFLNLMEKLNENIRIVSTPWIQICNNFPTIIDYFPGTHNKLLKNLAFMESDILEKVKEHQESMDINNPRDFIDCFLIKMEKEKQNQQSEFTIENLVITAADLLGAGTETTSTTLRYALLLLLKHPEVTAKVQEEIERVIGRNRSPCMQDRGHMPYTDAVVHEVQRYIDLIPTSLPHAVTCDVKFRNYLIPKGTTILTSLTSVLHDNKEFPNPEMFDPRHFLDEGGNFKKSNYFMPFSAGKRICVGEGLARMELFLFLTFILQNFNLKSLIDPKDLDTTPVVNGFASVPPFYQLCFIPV

On to `Cc1nc2ccc3c(=O)cc(-c4ccc(N5CCCC5)cc4)oc3c2[nH]1`, for which the result in data set [1], in data set [5], in data set [8], in data set [11], in [13] and in data set [15] was Active. The result in data set [17] and in data set [19] was Active. Besides, the Activity result in [2] and in [14] was “Non-toxic” throughout. The inhibition at 30 µM in data set [3] turned out to be 32%; in [4], 66.1%; in data set [16], 73.6%; in [18], 57.7%; in [20], 43.3%. Moreover, the figures for the remaining at 1 h, 1 µM in [6] and in data set [21] were 92.2% and 25.4%, respectively. The inhibition at 3 µM in data set [7] stood at 8.7%; in data set [9], 10.8%; in [10], 11.1%; in data set [12], 12.4%. The compound also showed a Fu in data set [22] of 0.03%. Further, the Stability result in [23] is “Stable”.
Consider `O=c1cc(-c2ccc(N3CCCC3)cc2)oc2c1ccc1cc[nH]c12`, for which the outcome in data set [1], in [5], in [8], in data set [11], in data set [13] and in data set [15] was Active. In addition, the result in [17] and in [19] was Active. For the same compound, the Activity entry in [2] and in data set [14] was “Non-toxic” throughout. The inhibition at 30 µM in [3] is 81.6%; in [4] it was 75.9%; in data set [16], 52.9%; in [18], 90%; in [20] it was 18.7%. In addition, the results for the remaining at 1 h, 1 µM in data set [6] and in data set [21] were 79.6% and 1.2%, respectively. For the same compound, the inhibition at 3 µM came to 7.2% in data set [7], 3.9% in data set [9], 16.2% in data set [10] and 11.9% in data set [12]. The Fu in [22] is 0.07%. The Stability result in data set [23] is listed as “Unstable”.

The values are drawn from ChEMBL document CHEMBL2203249, “Optimization of a small tropomyosin-related kinase B (TrkB) agonist 7,8-dihydroxyflavone active in mouse models of depression” (J Med Chem, 2012).
